Results as given in ChEMBL document CHEMBL2177027, “Exploring the directionality of 5-substitutions in a new series of 5-alkylaminopyrazolo[4,3-e]1,2,4-triazolo[1,5-c]pyrimidine as a strategy to design novel human a(3) adenosine receptor antagonists” (J Med Chem, 2012).

Tests used:
[1] = target: T1, Adenosine receptor A1 (Homo sapiens, UniProt P30542); test: Displacement of [3H]CCPA from human adenosine A1 receptor expressed in CHO cell membrane; assay type: cell membranes
T1 sequence (P30542 whole entry): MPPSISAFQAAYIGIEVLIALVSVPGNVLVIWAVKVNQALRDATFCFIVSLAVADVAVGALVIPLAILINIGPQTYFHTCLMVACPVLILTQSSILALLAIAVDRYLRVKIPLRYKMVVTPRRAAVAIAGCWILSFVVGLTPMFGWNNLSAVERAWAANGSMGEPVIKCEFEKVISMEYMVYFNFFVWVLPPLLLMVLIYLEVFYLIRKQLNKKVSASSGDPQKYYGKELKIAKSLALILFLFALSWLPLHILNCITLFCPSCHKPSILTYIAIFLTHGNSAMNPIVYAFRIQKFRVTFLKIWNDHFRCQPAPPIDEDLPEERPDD
Summary of the method: (§1)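 CHO cells stably transfected with the human receptor subtype. Membranes were prepared by a 1000g spin to clear fragments and nuclei, then pelleted from the supernatant at 100 000g. Pellet was resuspended in the respective binding buffer, frozen in liquid nitrogen and stored until radioligand competition binding.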

[2] = Selectivity ratio of Ki for human adenosine A1 receptor expressed in CHO cell membrane to Ki for human adenosine A2A receptor expressed in CHO cell membrane; assay type: cell-based
[3] = target: T2, Adenosine receptor A3 (Homo sapiens, UniProt P0DMS8); test: Displacement of [3H]NECA from human adenosine A3 receptor expressed in CHO cell membrane; assay type: cell membranes; summary of the method: as §1
T2 sequence (P0DMS8 whole entry): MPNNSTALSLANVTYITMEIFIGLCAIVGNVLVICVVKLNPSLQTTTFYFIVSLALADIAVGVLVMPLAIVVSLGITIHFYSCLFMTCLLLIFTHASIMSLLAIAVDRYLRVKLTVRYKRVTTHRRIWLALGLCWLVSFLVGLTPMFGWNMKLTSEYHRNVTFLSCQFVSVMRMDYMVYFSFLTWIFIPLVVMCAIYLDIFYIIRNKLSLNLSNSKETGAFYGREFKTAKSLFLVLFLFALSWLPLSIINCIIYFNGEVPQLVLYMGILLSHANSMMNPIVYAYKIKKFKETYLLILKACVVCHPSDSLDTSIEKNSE

[4] = target: T3, Adenosine receptor A2b (Homo sapiens, UniProt P29275); test: Antagonist activity at human adenosine A2B receptor expressed in CHO cells assessed as NECA-induced adenylate cyclase activity; assay type: functional, cell-based
T3 sequence (P29275 whole entry): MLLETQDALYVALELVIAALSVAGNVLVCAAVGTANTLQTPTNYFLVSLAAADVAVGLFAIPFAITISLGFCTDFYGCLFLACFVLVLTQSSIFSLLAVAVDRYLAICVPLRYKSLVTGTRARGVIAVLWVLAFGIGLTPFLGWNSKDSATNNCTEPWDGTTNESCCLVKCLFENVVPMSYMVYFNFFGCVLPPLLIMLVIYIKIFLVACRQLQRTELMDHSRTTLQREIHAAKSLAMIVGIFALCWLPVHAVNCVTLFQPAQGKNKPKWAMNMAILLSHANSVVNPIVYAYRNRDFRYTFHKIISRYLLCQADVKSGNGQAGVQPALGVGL
Summary of the method: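 Membranes from stably transfected CHO cells made with a single high-speed spin of the homogenate. Incubated 20 min with about 150 000 cpm [α-³²P]ATP in mixture lacking EDTA and NaCl. IC50 taken from concentration-dependent inhibition of NECA-stimulated adenylyl cyclase using Hill equation.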

[5] = Selectivity ratio of Ki for human adenosine A2A receptor expressed in CHO cell membrane to Ki for human adenosine A3 receptor expressed in CHO cell membrane; assay type: cell-based
[6] = target: Adenosine receptors; A1 & A3 (Homo sapiens) (UniProt P30542+P0DMS8); test: Selectivity ratio of Ki for human adenosine A1 receptor expressed in CHO cell membrane to Ki for human adenosine A3 receptor expressed in CHO cell membrane; assay type: cell-based
[7] = target: Adenosine receptor A2a (Homo sapiens, UniProt P29274); test: Displacement of [3H]NECA from human adenosine A2A receptor expressed in CHO cell membrane; assay type: cell membranes; summary of the method: as §1
Sequence of Adenosine receptor A2a (P29274 whole entry): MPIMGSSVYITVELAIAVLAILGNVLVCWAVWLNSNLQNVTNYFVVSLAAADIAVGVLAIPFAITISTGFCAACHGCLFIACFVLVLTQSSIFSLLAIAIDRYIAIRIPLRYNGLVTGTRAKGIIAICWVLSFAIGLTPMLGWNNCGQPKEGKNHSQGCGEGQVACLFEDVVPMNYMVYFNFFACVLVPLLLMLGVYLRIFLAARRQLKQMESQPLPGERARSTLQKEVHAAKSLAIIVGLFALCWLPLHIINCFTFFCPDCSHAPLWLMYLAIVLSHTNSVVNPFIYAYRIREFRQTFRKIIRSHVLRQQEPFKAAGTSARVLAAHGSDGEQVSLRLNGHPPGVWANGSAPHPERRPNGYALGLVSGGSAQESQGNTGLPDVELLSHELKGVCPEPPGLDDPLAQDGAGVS

| SMILES | Ki [1] | Ki [3] | Ki [4] | Ratio Ki [6] | Ki [7] | Ratio Ki [2] | Ratio Ki [5] |
| --- | --- | --- | --- | --- | --- | --- | --- |
| Cn1cc2c(nc(NCc3ccc(C(F)(F)F)cc3)n3nc(-c4ccco4)nc23)n1 | 1230 nM | 14.9 nM | > 3000 nM | 82.5 | 245 nM | 5.02 | 16.4 |
| Cn1cc2c(nc(NCc3ccc(Cl)cc3)n3nc(-c4ccco4)nc23)n1 | 322 nM | 1.99 nM | 2620 nM | 162 | 75.4 nM | 4.27 | 37.9 |
| Cn1cc2c(nc(N3CCCC3)n3nc(-c4ccco4)nc23)n1 | 328 nM | 35.5 nM | > 10000 nM | 9.24 | 132 nM | 2.48 | 3.72 |
| Cc1ccc(CNc2nc3nn(C)cc3c3nc(-c4ccco4)nn23)cc1 | 538 nM | 1.07 nM | 3940 nM | 503 | 117 nM | 4.6 | 109 |
| Cn1cc2c(nc(NC(C)(C)CC(C)(C)C)n3nc(-c4ccco4)nc23)n1 | 982 nM | 130 nM | > 10000 nM | 7.55 | 3230 nM | 0.3 | 24.8 |
| Cn1cc2c(nc(N(Cc3ccccc3)Cc3ccccc3)n3nc(-c4ccco4)nc23)n1 | 711 nM | 404 nM | > 10000 nM | 1.76 | 1150 nM | 0.62 | 2.85 |
| Cn1cc2c(nc(NCCCCCCO)n3nc(-c4ccco4)nc23)n1 | 483 nM | 156 nM | > 10000 nM | 3.1 | 109 nM | 4.43 | 0.7 |
| CCOc1nc2nn(C)cc2c2nc(-c3ccco3)nn12 | 7750 nM | 182 nM | > 10000 nM | 42.6 | 6120 nM | 1.27 | 33.6 |
| C[C@@H](Nc1nc2nn(C)cc2c2nc(-c3ccco3)nn12)c1ccccc1 | 945 nM | 3.71 nM | 12200 nM | 255 | 38.2 nM | 24.7 | 10.3 |
| CCN(CC)c1nc2nn(C)cc2c2nc(-c3ccco3)nn12 | 1450 nM | 96.3 nM | > 10000 nM | 15.1 | 798 nM | 1.82 | 8.29 |
| Cn1cc2c(nc(NC3CCCCCCC3)n3nc(-c4ccco4)nc23)n1 | 484 nM | 15.5 nM | > 10000 nM | 31.2 | 279 nM | 1.73 | 18 |
| COc1ccc(CCNc2nc3nn(C)cc3c3nc(-c4ccco4)nn23)cc1OC | 1580 nM | 37.6 nM | 3880 nM | 42 | 92.5 nM | 17.1 | 2.46 |
| COc1ccc(CNc2nc3nn(C)cc3c3nc(-c4ccco4)nn23)cc1 | 442 nM | 6.92 nM | 9840 nM | 63.9 | 177 nM | 2.5 | 25.6 |
| Cn1cc2c(nc(NCc3ccc(F)cc3)n3nc(-c4ccco4)nc23)n1 | 823 nM | 4.93 nM | 3180 nM | 167 | 87.5 nM | 9.41 | 17.8 |
| CCCCN(C)c1nc2nn(C)cc2c2nc(-c3ccco3)nn12 | 1060 nM | 36.7 nM | > 10000 nM | 28.9 | 1380 nM | 0.77 | 37.6 |
| CC(CCc1ccccc1)Nc1nc2nn(C)cc2c2nc(-c3ccco3)nn12 (centres undefined) | 133 nM | 37.8 nM | 5260 nM | 3.52 | 147 nM | 0.9 | 3.89 |
| Cn1cc2c(nc(N3CCCCC3)n3nc(-c4ccco4)nc23)n1 | 2150 nM | 38.1 nM | > 10000 nM | 56.4 | 352 nM | 6.11 | 9.24 |
| Cn1cc2c(nc(NCCc3c[nH]c4ccccc34)n3nc(-c4ccco4)nc23)n1 | 1250 nM | 30.9 nM | 2870 nM | 40.4 | 77 nM | 16.2 | 2.49 |
| Cn1cc2c(nc(NCc3ccc(-c4ccccc4)cc3)n3nc(-c4ccco4)nc23)n1 | 17500 nM | 187 nM | > 10000 nM | 93.6 | 593 nM | 29.5 | 3.17 |
| Cn1cc2c(n1)[nH]c(=O)n1nc(-c3ccco3)nc21 | > 30000 nM | 5280 nM | > 10000 nM | > 5.68 | > 30000 nM | – | > 5.68 |
| Cn1cc2c(nc(NC34CC5CC(CC(C5)C3)C4)n3nc(-c4ccco4)nc23)n1 | 3310 nM | 37.8 nM | > 10000 nM | 87.6 | > 30000 nM | – | > 794 |

Second part, led by results:

| Ki [1] | Ki [3] | Ki [4] | Ratio Ki [6] | Ki [7] | SMILES | Ratio Ki [2] | Ratio Ki [5] |
| --- | --- | --- | --- | --- | --- | --- | --- |
| 212 nM | 241 nM | 9300 nM | 0.88 | 155 nM | Cn1cc2c(nc(NCCCO)n3nc(-c4ccco4)nc23)n1 | 1.37 | 0.64 |
| 2750 nM | 404 nM | 8500 nM | 6.81 | 185 nM | CONc1nc2nn(C)cc2c2nc(-c3ccco3)nn12 | 14.9 | 0.46 |
| 333 nM | 34.1 nM | 9720 nM | 9.76 | 389 nM | CC(C)Nc1nc2nn(C)cc2c2nc(-c3ccco3)nn12 | 0.86 | 11.4 |
| 375 nM | 356 nM | > 3000 nM | 1.05 | 136 nM | CC(O)CNc1nc2nn(C)cc2c2nc(-c3ccco3)nn12 (centres undefined) | 2.76 | 0.38 |
| 605 nM | 3.82 nM | > 10000 nM | 158 | 512 nM | CCCCC(CC)CNc1nc2nn(C)cc2c2nc(-c3ccco3)nn12 (centres undefined) | 1.18 | 134 |
| > 30000 nM | 822 nM | > 10000 nM | > 36.5 | > 30000 nM | COc1nc2nn(C)cc2c2nc(-c3ccco3)nn12 | – | > 36.5 |
| 649 nM | 309 nM | 7470 nM | 2.1 | 157 nM | Cn1cc2c(nc(NCCO)n3nc(-c4ccco4)nc23)n1 | 4.13 | 0.51 |
| 208 nM | 69.3 nM | 1750 nM | 3 | 113 nM | Cn1cc2c(nc(NC3CC3)n3nc(-c4ccco4)nc23)n1 | 1.84 | 1.63 |
| 219 nM | 62.9 nM | > 10000 nM | 3.48 | 207 nM | CCC(CO)Nc1nc2nn(C)cc2c2nc(-c3ccco3)nn12 (centres undefined) | 1.06 | 3.29 |
| 525 nM | 136 nM | > 10000 nM | 3.86 | 124 nM | Cn1cc2c(nc(NCCCCCO)n3nc(-c4ccco4)nc23)n1 | 4.23 | 0.91 |
